Measured values: ChEMBL document CHEMBL1127451, “Benzoselenazolinone derivatives designed to be glutathione peroxidase mimetics feature inhibition of cyclooxygenase/5-lipoxygenase pathways and anti-inflammatory activity” (1994)

What was measured:
[1] = In vitro glutathione peroxidase activity at 2*10e-7M using tert-butyl hydroperoxide, activity given in percentage of ebselen''s activity; type: functional
Rattus norvegicus [2] = assay: Tested for acute anti-inflammatory activity of the antirat serum-induced edema in rats at dose of 30 mg/kg at time interval- 0.5 hr; type: functional
How it was run: (§1)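 Fasted Wistar rats (200–240 g), six per group, receive drug orally in 2% gelatin. One hour later, 0.1 mL rabbit antirat serum is injected subplantar into the hind paw. Paw volume is measured by water plethysmometry at injection and at 0.5, 1, 2, 3 and 4 h. Results are percent inhibition of swelling versus vehicle-treated rats.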

Rattus norvegicus [3] = assay: Tested for acute anti-inflammatory activity of the antirat serum-induced edema in rats at dose of 3 mg/kg at time interval- 2 hr; type: functional; how it was run: as §1
Rattus norvegicus [4] = assay: Tested for acute anti-inflammatory activity of carrageenan-induced foot edema in rats at dose of 30 mg/kg at time interval- 2 hr; type: functional
How it was run: as §1, with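 “2% carrageenan in […]” for “rabbit antirat serum”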

Rattus norvegicus [5] = assay: Tested for acute anti-inflammatory activity of the antirat serum-induced edema in rats at dose of 30 mg/kg at time interval- 4 hr; type: functional; how it was run: as §1
Rattus norvegicus [6] = assay: Tested for acute anti-inflammatory activity of carrageenan-induced foot edema in rats at dose of 3 mg/kg at time interval- 4 hr; type: functional
How it was run: as §1, with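 “2% carrageenan in […]” for “rabbit antirat serum”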

Rattus norvegicus [7] = assay: Tested for acute anti-inflammatory activity of the antirat serum-induced edema in rats at dose of 100 mg/kg at time interval- 2 hr; type: functional; how it was run: as §1
Rattus norvegicus [8] = assay: Tested for acute anti-inflammatory activity of carrageenan-induced foot edema in rats at dose of 100 mg/kg at time interval- 0.5 hr; type: functional
How it was run: as §1, with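 “2% carrageenan in […]” for “rabbit antirat serum”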

Rattus norvegicus [9] = assay: Tested for acute anti-inflammatory activity of the antirat serum-induced edema in rats at dose of 100 mg/kg at time interval- 3h; type: functional; how it was run: as §1
Rattus norvegicus [10] = assay: Tested for acute anti-inflammatory activity of carrageenan-induced foot edema in rats at dose of 30 mg/kg at time interval- 1 hr; type: functional
How it was run: as §1, with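 “2% carrageenan in […]” for “rabbit antirat serum”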

[11] = Inhibition of spontaneous lipid peroxidation at 10e-5 M in rat brain homogenate
Rattus norvegicus [12] = assay: Tested for acute anti-inflammatory activity of the antirat serum-induced edema in rats at dose of 100 mg/kg at time interval- 0.5 hr; type: functional; how it was run: as §1
Rattus norvegicus [13] = assay: Tested for acute anti-inflammatory activity of the antirat serum-induced edema in rats at dose of 30 mg/kg at time interval- 3h; type: functional; how it was run: as §1
Rattus norvegicus [14] = assay: Tested for acute anti-inflammatory activity of the antirat serum-induced edema in rats at dose of 3 mg/kg at time interval- 1 hr; type: functional; how it was run: as §1
Rattus norvegicus [15] = assay: Tested for acute anti-inflammatory activity of the antirat serum-induced edema in rats at dose of 3 mg/kg at time interval- 3h; type: functional; how it was run: as §1
Rattus norvegicus [16] = assay: Tested for acute anti-inflammatory activity of the antirat serum-induced edema in rats at dose of 100 mg/kg at time interval- 4 hr; type: functional; how it was run: as §1
[17] = In vitro glutathione peroxidase activity at 2*10e-7M using hydrogen peroxide, activity given in percentage of ebselen''s activity; type: functional
Rattus norvegicus [18] = assay: Tested for acute anti-inflammatory activity of carrageenan-induced foot edema in rats at dose of 100 mg/kg at time interval- 2 hr; type: functional
How it was run: as §1, with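 “2% carrageenan in […]” for “rabbit antirat serum”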

Rattus norvegicus [19] = assay: Tested for acute anti-inflammatory activity of the antirat serum-induced edema in rats at dose of 30 mg/kg at time interval- 2 hr; type: functional; how it was run: as §1
Rattus norvegicus [20] = assay: Tested for acute anti-inflammatory activity of the antirat serum-induced edema in rats at dose of 30 mg/kg at time interval- 1 hr; type: functional; how it was run: as §1
Rattus norvegicus [21] = assay: Tested for acute anti-inflammatory activity of the antirat serum-induced edema in rats at dose of 3 mg/kg at time interval- 0.5 hr; type: functional; how it was run: as §1
Rattus norvegicus [22] = assay: Tested for acute anti-inflammatory activity of carrageenan-induced foot edema in rats at dose of 3 mg/kg at time interval- 1 hr; type: functional
How it was run: as §1, with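 “2% carrageenan in […]” for “rabbit antirat serum”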

Rattus norvegicus [23] = assay: Tested for acute anti-inflammatory activity of carrageenan-induced foot edema in rats at dose of 30 mg/kg at time interval- 0.5 hr; type: functional
How it was run: as §1, with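 “2% carrageenan in […]” for “rabbit antirat serum”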

Rattus norvegicus [24] = assay: Tested for acute anti-inflammatory activity of carrageenan-induced foot edema in rats at dose of 100 mg/kg at time interval- 4 hr; type: functional
How it was run: as §1, with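 “2% carrageenan in […]” for “rabbit antirat serum”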

Rattus norvegicus [25] = assay: Tested for acute anti-inflammatory activity of carrageenan-induced foot edema in rats at dose of 30 mg/kg at time interval- 3h; type: functional
How it was run: as §1, with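 “2% carrageenan in […]” for “rabbit antirat serum”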

Rattus norvegicus [26] = assay: Tested for acute anti-inflammatory activity of carrageenan-induced foot edema in rats at dose of 30 mg/kg at time interval- 4 hr; type: functional
How it was run: as §1, with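 “2% carrageenan in […]” for “rabbit antirat serum”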

Rattus norvegicus [27] = assay: Tested for acute anti-inflammatory activity of carrageenan-induced foot edema in rats at dose of 3 mg/kg at time interval- 0.5 hr; type: functional
How it was run: as §1, with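 “2% carrageenan in […]” for “rabbit antirat serum”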

Rattus norvegicus [28] = assay: Tested for acute anti-inflammatory activity of carrageenan-induced foot edema in rats at dose of 100 mg/kg at time interval- 3h; type: functional
How it was run: as §1, with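 “2% carrageenan in […]” for “rabbit antirat serum”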

Rattus norvegicus [29] = assay: Tested for acute anti-inflammatory activity of carrageenan-induced foot edema in rats at dose of 3 mg/kg at time interval- 3h; type: functional
How it was run: as §1, with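 “2% carrageenan in […]” for “rabbit antirat serum”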

Rattus norvegicus [30] = assay: Tested for acute anti-inflammatory activity of the antirat serum-induced edema in rats at dose of 100 mg/kg at time interval- 1 hr; type: functional; how it was run: as §1
Rattus norvegicus [31] = assay: Tested for acute anti-inflammatory activity of carrageenan-induced foot edema in rats at dose of 100 mg/kg at time interval- 1 hr; type: functional
How it was run: as §1, with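 “2% carrageenan in […]” for “rabbit antirat serum”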

[32] = Inhibition of [Fe(2+)]/ascorbate-induced lipid peroxidation at 10e-5 M in rat brain homogenate
Rattus norvegicus [33] = assay: Tested for acute anti-inflammatory activity of the antirat serum-induced edema in rats at dose of 3 mg/kg at time interval- 4 hr; type: functional; how it was run: as §1
Rattus norvegicus [34] = assay: Tested for acute anti-inflammatory activity of carrageenan-induced foot edema in rats at dose of 3 mg/kg at time interval- 2 hr; type: functional
How it was run: as §1, with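 “2% carrageenan in […]” for “rabbit antirat serum”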

Molecule `Cc1c(C)c2c(c(C)c1O)CCC(C)(C(=O)O)O2` (stereo unspecified) has a GSH-Px activity [1] of 0.
`O=C(c1ccccc1)c1ccc2[nH]c(=O)[se]c2c1` gave an inhibition in vivo at 30 mg/kg (Rattus norvegicus [2]) of -9.8%, an inhibition in vivo at 3 mg/kg (Rattus norvegicus [3]) of -10.7% and an inhibition in vivo at 30 mg/kg (Rattus norvegicus [4]) of 31.7%. It also gave an inhibition in vivo at 30 mg/kg (Rattus norvegicus [5]) of 25.2%, an inhibition in vivo at 3 mg/kg (Rattus norvegicus [6]) of 9.6% and an inhibition in vivo at 100 mg/kg (Rattus norvegicus [7]) of 12.7%. It also gave an inhibition in vivo at 100 mg/kg (Rattus norvegicus [8]) of -76.2%, a GSH-Px activity [1] of 0 and an inhibition in vivo at 100 mg/kg (Rattus norvegicus [9]) of 18%. The inhibition in vivo at 30 mg/kg (Rattus norvegicus [10]) was 14.2%, the inhibition [11] was 0% and the inhibition in vivo at 100 mg/kg (Rattus norvegicus [12]) was -0.5%. For the same molecule, the inhibition in vivo at 30 mg/kg (Rattus norvegicus [13]) was 19.7%, the inhibition in vivo at 3 mg/kg (Rattus norvegicus [14]) was -16.7% and the inhibition in vivo at 3 mg/kg (Rattus norvegicus [15]) was -14.1%. It also gave an inhibition in vivo at 100 mg/kg (Rattus norvegicus [16]) of 19.3%, a GSH-Px activity [17] of 0 and an inhibition in vivo at 100 mg/kg (Rattus norvegicus [18]) of 51.6%. The inhibition in vivo at 30 mg/kg (Rattus norvegicus [19]) was 25.6%, the inhibition in vivo at 30 mg/kg (Rattus norvegicus [20]) was 5.3% and the inhibition in vivo at 3 mg/kg (Rattus norvegicus [21]) was -41.8%. For the same molecule, the inhibition in vivo at 3 mg/kg (Rattus norvegicus [22]) was -7.8%, the inhibition in vivo at 30 mg/kg (Rattus norvegicus [23]) was -22.2% and the inhibition in vivo at 100 mg/kg (Rattus norvegicus [24]) was 55.5%. The inhibition in vivo at 30 mg/kg (Rattus norvegicus [25]) was 35.6%, the inhibition in vivo at 30 mg/kg (Rattus norvegicus [26]) was 26.1% and the inhibition in vivo at 3 mg/kg (Rattus norvegicus [27]) was -42.9%. For the same molecule, the inhibition in vivo at 100 mg/kg (Rattus norvegicus [28]) was 58.5%, the inhibition in vivo at 3 mg/kg (Rattus norvegicus [29]) was 27.5% and the inhibition in vivo at 100 mg/kg (Rattus norvegicus [30]) was 6%. The inhibition in vivo at 100 mg/kg (Rattus norvegicus [31]) was 9.9%, the inhibition [32] was -3% and the inhibition in vivo at 3 mg/kg (Rattus norvegicus [33]) was -1.4%. For the same molecule, the inhibition in vivo at 3 mg/kg (Rattus norvegicus [34]) was 27.8%.
`CN(C)C(=O)Nc1ccccc1[Se][Se]c1ccccc1NC(=O)N(C)C` showed a GSH-Px activity [1] of 178, an inhibition [11] of 96% and a GSH-Px activity [17] of 236. It also gave an inhibition [32] of 97%.
For `O=c1[nH]c2ccc(C(O)c3ccccc3)cc2[se]1` (stereo unspecified), the GSH-Px activity [1] was 10, the inhibition [11] was -1% and the GSH-Px activity [17] was 0. The inhibition [32] was -1%.
In the case of `CCCC(=O)c1ccc2c(c1)[se]c(=O)n2C`, the GSH-Px activity [1] is reported as 0, the inhibition [11] is reported as 2% and the GSH-Px activity [17] is reported as 0. The inhibition [32] was -3%.
`CC(=O)c1ccc2[nH]c(=O)[se]c2c1` gave a GSH-Px activity [1] of 12, an inhibition [11] of 1% and a GSH-Px activity [17] of 0. It also gave an inhibition [32] of 6%.
